# Assay outcomes as filed in PubChem BioAssay.
# This is a sample that favours compounds with a hit; in the whole collection about 2.4% have one here.
# SUMO1-SIM PPI: SUMO1-SIM interaction modulation | P63165 | SUMO1 binding to a labelled peptide, TR-FRET, 1 h | inhibition, % at 20 µM | actives 0.33% (n = 360,000); in the data active = inhibition above about 37%
# Scp1 inh: inhibitors of human Scp-1 phosphatase; Q9GZU7; Recombinant Scp1, phosphopeptide, malachite green phosphate absorbance; inhibition, % at 20 µM; actives 0.88% (n = 340,000);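 active = inhibition above about 50% at 20 µM, limit read from the data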;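 also: plate controls were DMSO wells with enzyme for no effect and wells lacking enzyme for full effect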
# Target sequence (Q9GZU7 76-261 limits assumed): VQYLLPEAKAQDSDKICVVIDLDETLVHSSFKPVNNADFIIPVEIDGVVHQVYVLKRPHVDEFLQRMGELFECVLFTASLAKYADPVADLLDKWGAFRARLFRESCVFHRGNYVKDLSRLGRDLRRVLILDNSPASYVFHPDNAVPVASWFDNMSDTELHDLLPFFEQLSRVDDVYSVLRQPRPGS
#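 Test system – truncated SCP-1 phosphatase (76-261aa) · Reagent – Phosphorylated 17-residue peptide substrate · Incubation – 45 min room-temperature reaction, 5 min colour, 30 min stabiliser · Detection – colorimetric phosphate reagent with accelerator and stabiliser, absorbance at 630 nm · Measure – % inhibition at 20 µM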
# DNMT1 inh: inhibitors of human DNMT1; inhibition (reported as % activation of signal), % at 10 µM; actives 0.83% (n = 360,000); DNMT1 molecular beacon, Hinp1I cleavage, fluorescence; AID 588458; in the data active = inhibition above about 50%
# STEP inh: blocks human striatal-enriched tyrosine phosphatase. P54829. recombinant STEP, OMFP fluorogenic substrate, fluorescence. inhibition, % at 20 µM. actives 0.25% (n = 360,000);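 active = inhibition at 20 µM, scaled per plate between control wells, above about 37%, limit read from the data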;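 also: 0% = DMSO with enzyme and substrate and 100% = substrate only without enzyme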
# Target sequence (P54829 whole entry, looked up): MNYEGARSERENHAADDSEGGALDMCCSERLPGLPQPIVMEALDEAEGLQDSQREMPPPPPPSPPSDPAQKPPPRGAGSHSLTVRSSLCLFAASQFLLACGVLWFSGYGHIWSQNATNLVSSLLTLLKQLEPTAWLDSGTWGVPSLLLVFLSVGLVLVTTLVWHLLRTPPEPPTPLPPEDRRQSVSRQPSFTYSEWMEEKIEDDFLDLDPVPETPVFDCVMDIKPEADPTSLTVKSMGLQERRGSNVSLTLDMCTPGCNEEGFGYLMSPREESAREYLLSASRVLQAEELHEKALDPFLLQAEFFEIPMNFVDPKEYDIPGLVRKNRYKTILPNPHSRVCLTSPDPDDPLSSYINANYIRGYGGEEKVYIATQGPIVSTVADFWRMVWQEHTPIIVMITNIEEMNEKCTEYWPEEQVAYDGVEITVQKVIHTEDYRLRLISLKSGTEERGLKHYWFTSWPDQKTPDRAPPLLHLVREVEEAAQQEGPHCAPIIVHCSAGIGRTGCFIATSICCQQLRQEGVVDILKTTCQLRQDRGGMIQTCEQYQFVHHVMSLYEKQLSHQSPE
#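 Material: STEP (striatal-enriched tyrosine phosphatase) enzyme, cell-free; Compound dosing: 20 µM single dose in 1% DMSO; Technique: fluorescence read at 480 nm ex / 540 nm em; Times: reaction 20 min, ambient temperature; Medium: 50 mM Bis-Tris pH 6.0 with 2.5 mM DTT and 0.005% Tween 20; Also added: OMFP at 25 µM.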
# LMPTP inh: blocks human LMPTP phosphatase; P24666; inhibition, % at 20 µM; AID 651560; actives 0.22% (n = 360,000); recombinant LMPTP-A, OMFP fluorogenic substrate, fluorescence intensity;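 active = compounds that cut the enzyme signal by at least half of the control window in the single-dose screen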;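 also: plate controls were DMSO wells with enzyme plus substrate for no effect and substrate without enzyme for full effect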
#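 Test system: LMPTP-A phosphatase enzyme; input: 0.625 nM LMPTP-A final; reagent: OMFP substrate, 400 µM final; compound dosing: 20 µM single dose, 3% DMSO; incubation: 50 min dark incubation at room temperature; measured by: endpoint fluorescence intensity from OMFP dephosphorylation; measure: % inhibition relative to no-enzyme and uninhibited control wells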
# NadD inh: inhibitors of Staphylococcus aureus NadD. purified NadD enzyme, colorimetric absorbance read-out. inhibition, % at 20 µM. actives 0.78% (n = 360,000). AID 602399; in the data active = inhibition above about 26%
# Scp1 confirm: Scp-1 (human) inhibition, single-dose confirmed; shares compounds with Scp1 inh; recombinant SCP-1 catalytic domain, phosphate release, malachite green absorbance; inhibition, % at 20 µM; actives 61% (n = 2,500);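 also: plate controls were DMSO with enzyme for no effect and buffer wells lacking enzyme for full effect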
# MG interference: interferes with malachite green readout, flagging false Scp-1 hits; shares compounds with Scp1 inh; Colorimetric interference counterscreen, malachite green absorbance 630 nm; apparent inhibition (interference), % at 20 µM; 2,500 tested, under 10 active; AID 540313;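 also: compounds added after enzyme reaction finished so only phosphate colour detection is probed; plate controls were DMSO wells with completed Scp-1 reaction for no effect and substrate wells lacking enzyme for full effect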
# Scp-1 Tm shift: validation of human Scp-1 inhibitors by thermal shift binding | actives 25% (n = 1,500) | Recombinant SCP1, Sypro Orange thermal shift Tm | shares compounds with Scp1 inh | thermal shift relative to vanadate control, % at 40 µM;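 active = substances whose mean melting-temperature shift, as a percentage of the reference inhibitor's shift, reaches about 5.3%, limit read from the data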;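 also: 0% = Tm of DMSO wells and 100% = Tm with sodium orthovanadate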
# The depositor's hits bear a star; . = not tested or not shown.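 The calls were made as follows, unless noted: active = inhibition of at least 30% at 20 µM; inactive = the rest.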
SMILES,SUMO1-SIM PPI,Scp1 inh,DNMT1 inh,STEP inh,LMPTP inh,NadD inh,Scp1 confirm,MG interference,Scp-1 Tm shift
Cc1ccc(C(=O)NCCn2c(N)c(C#N)c3nc4ccccc4nc32)cc1,32.0,-4.9,-14.1,1.5,1.0,0.6,.,.,.
C/C(=N\NC(=O)c1ccccc1O)c1ccc(NC(=O)c2ccccc2)cc1,-6.7,67.5*,1.5,35.6,11.2,2.7,69.2*,-8.4,3.4
CCCn1c(CN2CCN(C(=O)c3ccco3)CC2)nc2cc(S(=O)(=O)N(C)C)ccc21,-2.8,50.7*,-4.2,0.6,-0.3,3.6,-8.4,-12.6,.
COc1ccccc1NC(C)=[N+](C)CCNS(=O)(=O)c1ccc(Cl)cc1,3.4,95.7*,0.8,0.1,-0.9,11.4,80.7*,-14.8,-9.2
CCN(CC)S(=O)(=O)c1ccc(OC)c(NC(=O)Cc2cccs2)c1,4.3,86.6*,44.6,2.4,32.4,3.1,73.7*,-11.2,6.3*
CCNC(=O)C1(C)CCN(C(=O)c2ccc(C(=O)OC)cc2)C1 (stereo not given),3.2,.,-2.5,2.6,-1.2,-0.7,.,.,.
Clc1nc(Cl)nc(-c2cn(-c3ccccc3)c3ccccc23)n1,.,90.9*,.,.,.,.,71.5*,-15.1,-24.7
Cc1cnc(C(=O)OCc2nc3ccsc3c(=O)[nH]2)cn1,19.9,65.5*,25.9,3.0,1.8,3.5,64.2*,-6.0,11.0*
CN(C)c1ccc(/C=N/NC(=O)CNC(=O)c2ccco2)cc1,-11.6,3.2,-2.9,0.2,-1.3,-7.8,.,.,.
Clc1ccc(C2Nc3cccc4cccc(c34)N2)c(Cl)c1,-6.6,20.5,-20.2,1.2,6.4,7.7,.,.,.
COCCN(C(=O)c1cc(-c2ccco2)nc2ccccc12)c1c(N)n(Cc2ccccc2)c(=O)[nH]c1=O,-3.8,64.1*,22.0,5.2,14.1,12.2,57.7*,-18.6,-2.6
O=C(NCCc1ccccc1)C(=O)Nc1ccc([N+](=O)[O-])cc1,-0.5,-1.7,4.6,1.0,-1.7,-0.4,.,.,.
CC(C)c1ccc(NC(=O)C2CC(=O)N(C(C)C)C2)cc1 (stereo not given),1.5,-8.7,0.2,2.3,0.8,3.6,-11.1,-12.0,.
O=C(O)Cc1ccc(N=Nc2c(O)c(C(=O)O)cc3ccccc23)cc1,22.5,50.3*,61.0*,9.8,45.2,13.0,72.6*,-5.2,27.9*
C[C@H]1CN([C@@H](C)CO)C(=O)c2cccc(NC(=O)c3ccncc3)c2O[C@H]1CN(C)C(=O)Nc1ccccc1,3.6,95.3*,4.1,-1.9,0.8,21.5,72.1*,-12.6,-15.8
Cc1ccc(-c2nc(NC(=O)CSc3nnc4scc(-c5ccccc5)n34)ns2)cc1,-4.1,63.8*,31.9,1.4,13.1,13.1,65.4*,-7.3,-0.4
Cc1c2cnn(CC(=O)N3CCOCC3)c(=O)c2c(C)n1Cc1ccccc1F,2.1,-6.5,-2.3,0.2,-0.1,2.6,.,.,.
CN(C)C(=O)c1ccc(NC(=O)c2cc(-c3ccco3)nc3ccccc23)cc1,-12.0,65.8*,50.2*,13.0,12.0,13.0,58.0*,-4.6,5.0
Cc1nn(-c2ccccc2)c(Cl)c1/C=N/NC(=O)c1cccc(S(=O)(=O)N2CCCC2)c1,-1.3,94.3*,25.2,25.6,4.0,4.4,17.0,-14.0,.
NC1=NC(=O)CC(C(=O)NCc2ccccc2)S1 (stereo not given),-2.8,0.7,1.7,-0.1,-0.9,-6.1,.,.,.
COc1ccccc1C(=O)NC(=O)CSc1nncn1C(C)C,0.1,-7.6,2.3,-2.2,-1.4,-4.5,.,.,.
Cc1cccc(C)c1NC(=O)CN(C)C(=O)c1ccc2nc[nH]c2c1,11.8,50.0*,-1.2,-0.4,1.3,1.0,55.0*,-7.1,-2.5
CCC(C)NC(=O)c1c(-c2cc(Cl)c(OC)c(Cl)c2)noc1C (stereo not given),1.5,-12.2,2.1,1.1,0.3,1.4,.,.,.
Clc1cc(CSc2ccccc2)nc(-c2ccccc2)n1,1.6,61.4*,-1.3,2.8,2.6,1.7,35.7*,-20.8,-27.0
C#CCOCCOCCOCCNc1nc(N2CCN(C(=O)CCCCCCCCCCNC(=O)[C@H](CCC(=O)O)n3cc(CCCCCN)nn3)CC2)nc(N2CCN(C(=O)CCCCCCCCCCNC(=O)[C@@H]([C@H](C)O)n3cc(C)nn3)CC2)n1,0.4,21.0,-25.1,-0.2,-5.6,-3.1,.,.,.
SMILES,SUMO1-SIM PPI,Scp1 inh,DNMT1 inh,STEP inh,LMPTP inh,NadD inh,Scp1 confirm,MG interference,Scp-1 Tm shift
CCSc1nnc(NC(=O)CSc2sc3c(O)cc(=O)[nH]c3c2C#N)s1,35.6,77.3*,77.1*,29.9,61.6*,10.9,49.1*,-13.1,12.9*
O=C(Nc1ccc2c(c1)OCO2)c1cc(-c2cccc(O)c2)on1,5.3,-3.4,-15.0,0.2,1.6,-4.5,.,.,.
CCCCNC(=O)c1sc(=S)n2c1[nH]c(=O)c1ccccc12,3.1,4.5,-2.1,2.7,-0.3,3.4,.,.,.
C[C@H]1CN([C@@H](C)CO)C(=O)Cc2cc(NS(=O)(=O)c3cn(C)cn3)ccc2O[C@@H]1CN(C)C(=O)Nc1ccc(F)cc1,2.0,73.2*,5.0,8.4,-1.6,-0.2,37.2*,-15.6,-14.0
Cc1cc(C)c2c(=O)[nH]c(SCC(=O)NCCc3ccccc3)nc2n1,3.0,67.5*,1.2,-0.3,-2.2,8.0,-12.0,-12.3,.
CC(C(=O)Nc1cc([N+](=O)[O-])ccc1Cl)N1CCN(c2ccc(O)cc2)CC1 (stereo not given),-13.6,57.0*,16.2,-4.6,2.9,11.6,26.2,-4.3,.
O=C(CCN1C(=O)/C(=C\C=C\c2ccccc2)SC1=S)Nc1cccc(C(=O)O)c1,11.2,85.0*,15.8,14.9,46.3,26.1,74.9*,-19.2,11.2*
C[C@H](CO)N1C[C@H](C)[C@@H](CN(C)C(=O)Nc2ccccc2)Oc2c(NC(=O)c3ccncc3)cccc2C1=O,-1.1,88.3*,8.6,-2.4,0.6,1.2,4.2,-19.2,.
CCOC(=O)[C@]12CCC=C1N(Cc1ccco1)C(=O)[C@H](CC(=O)N1CCC(c3ccccc3)CC1)C2,3.0,.,.,.,-0.1,28.1,.,.,.
CC(=O)c1c(C)n(C)c2ccc(OC(=O)c3ccc([N+](=O)[O-])cc3)cc12,-7.2,58.9*,7.1,-0.1,0.4,4.0,-10.5,-14.5,.
C[C@H]1CN([C@@H](C)CO)C(=O)CCCn2nncc2CO[C@@H]1CN(C)C(=O)c1ccc2ccn(C)c2c1,1.7,.,5.9,0.6,-1.7,2.2,.,.,.
